Source: ChEMBL document CHEMBL3352115, “Discovery of APD334: Design of a Clinical Stage Functional Antagonist of the Sphingosine-1-phosphate-1 Receptor” (ACS Med Chem Lett, 2014)
Activity calls are given as the source filed them. No cut-off for these calls is given here.

Columns and labels:
[1] = target: Sphingosine 1-phosphate receptor 5 (Homo sapiens) (UniProt Q9H228); assay: Agonist activity at human S1P5 receptor by beta-arrestin recruitment assay relative to S1P
[2] = AUC (0 to infinity) in dog at 1 mg/kg, iv or 3 mg/kg, po; format: ADME, organism-based, Canis lupus familiaris; details: plasma
Procedure, shortened: (§1)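 Preclinical iv/po PK; amorphous free acid dosed orally as a suspension in 0.5% methyl cellulose; clearance and Vss from intravenous administration.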

[3] = Cmax in monkey at 1 mg/kg, iv or 3 mg/kg, po; format: ADME, organism-based, Macaca mulatta; details: rhesus monkey, in vivo; procedure, shortened: as §1
[4] = target: Sphingosine 1-phosphate receptor 3 (Homo sapiens, UniProt Q99500); assay: Agonist activity at human S1P3 receptor by beta-arrestin recruitment assay
Sphingosine 1-phosphate receptor 3, sequence (Q99500 whole entry): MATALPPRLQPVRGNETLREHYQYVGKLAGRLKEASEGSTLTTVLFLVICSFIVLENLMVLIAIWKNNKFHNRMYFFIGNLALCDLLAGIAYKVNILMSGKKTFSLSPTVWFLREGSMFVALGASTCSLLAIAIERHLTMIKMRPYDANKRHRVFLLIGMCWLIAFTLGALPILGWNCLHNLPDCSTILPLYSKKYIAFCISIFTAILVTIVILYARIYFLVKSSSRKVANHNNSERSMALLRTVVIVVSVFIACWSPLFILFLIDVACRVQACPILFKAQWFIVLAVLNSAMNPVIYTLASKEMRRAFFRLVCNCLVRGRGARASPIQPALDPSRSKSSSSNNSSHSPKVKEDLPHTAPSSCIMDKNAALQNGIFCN

[5] = system: Canis familiaris; assay: Effect on heart rate in telemeterized dog up to 40 mg/kg; format: ADME, organism-based, Canis lupus familiaris; set-up: dose 40 mg/kg; details: in vivo
Procedure, shortened: (§2)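 Telemeterized dogs dosed at levels up to 40 mg/kg; pulse pressure, heart rate, body temperature and ECG parameters monitored.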

[6] = target: T1, Sphingosine 1-phosphate receptor 1 (Homo sapiens, UniProt P21453); assay: Agonist activity at human S1P1 receptor assessed as cAMP accumulation by HTRF assay relative to S1P; format: functional
T1 sequence (P21453 whole entry): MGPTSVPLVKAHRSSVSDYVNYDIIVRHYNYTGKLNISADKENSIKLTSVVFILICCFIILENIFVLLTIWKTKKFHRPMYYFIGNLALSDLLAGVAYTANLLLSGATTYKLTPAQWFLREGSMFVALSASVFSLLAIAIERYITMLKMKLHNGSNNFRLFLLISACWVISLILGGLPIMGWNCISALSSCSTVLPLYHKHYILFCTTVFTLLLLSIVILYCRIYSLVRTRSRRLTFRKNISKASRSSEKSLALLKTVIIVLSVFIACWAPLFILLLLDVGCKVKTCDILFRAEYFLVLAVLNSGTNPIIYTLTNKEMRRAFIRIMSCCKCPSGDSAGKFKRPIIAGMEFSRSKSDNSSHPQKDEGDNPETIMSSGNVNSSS
Procedure, shortened: (§3)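 HTRF cyclase (cAMP) functional assay at S1P1 of each species; EC50 taken as mean of three or more replicates; efficacy given as % agonism relative to S1P.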

[7] = Oral bioavailability in rat; format: ADME, organism-based; details: in vivo
[8] = Volume of distribution at steady state in rat at 1 mg/kg, iv; format: ADME, organism-based; set-up: dose 1 mg/kg, route intravenous; details: in vivo, read-out: Vdss
[9] = target: T1, Sphingosine 1-phosphate receptor 1; assay: Agonist activity at human S1P1 receptor by beta-arrestin recruitment assay relative to S1P
[10] = target: Sphingosine 1-phosphate receptor 2 (Homo sapiens, UniProt O95136); assay: Agonist activity at human S1P2 receptor by beta-arrestin recruitment assay
Sphingosine 1-phosphate receptor 2, sequence (O95136 whole entry): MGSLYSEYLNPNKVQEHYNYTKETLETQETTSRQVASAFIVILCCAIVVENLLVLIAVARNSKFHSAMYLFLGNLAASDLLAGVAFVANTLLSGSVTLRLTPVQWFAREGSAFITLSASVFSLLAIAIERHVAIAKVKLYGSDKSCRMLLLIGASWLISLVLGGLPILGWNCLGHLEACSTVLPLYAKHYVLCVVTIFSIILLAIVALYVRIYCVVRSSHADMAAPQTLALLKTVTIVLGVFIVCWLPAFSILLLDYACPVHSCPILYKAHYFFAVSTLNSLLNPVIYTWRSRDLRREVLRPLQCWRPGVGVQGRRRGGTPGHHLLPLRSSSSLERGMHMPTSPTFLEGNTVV

[11] = target: T1, Sphingosine 1-phosphate receptor 1; assay: Agonist activity at human S1P1 receptor assessed as cAMP accumulation by HTRF assay; format: functional; procedure, shortened: as §3
[12] = target: Sphingosine 1-phosphate receptor 1 (Macaca mulatta) (UniProt H9EUW9); assay: Agonist activity at monkey S1P1 receptor assessed as cAMP accumulation by HTRF assay relative to S1P; format: functional; procedure, shortened: as §3
Sphingosine 1-phosphate receptor 1 (Macaca mulatta), sequence (H9EUW9 as listed by the source): as the sequence (P21453 whole entry) above, with P3S, H12L, I37T, K41R, S189P, I241M, E365D counted along it

[13] = target: Sphingosine-1-phosphate receptor 1 (Canis lupus familiaris, UniProt W5VNF7); assay: Agonist activity at dog S1P1 receptor assessed as cAMP accumulation by HTRF assay; format: functional; procedure, shortened: as §3
Sphingosine-1-phosphate receptor 1, sequence (W5VNF7 whole entry): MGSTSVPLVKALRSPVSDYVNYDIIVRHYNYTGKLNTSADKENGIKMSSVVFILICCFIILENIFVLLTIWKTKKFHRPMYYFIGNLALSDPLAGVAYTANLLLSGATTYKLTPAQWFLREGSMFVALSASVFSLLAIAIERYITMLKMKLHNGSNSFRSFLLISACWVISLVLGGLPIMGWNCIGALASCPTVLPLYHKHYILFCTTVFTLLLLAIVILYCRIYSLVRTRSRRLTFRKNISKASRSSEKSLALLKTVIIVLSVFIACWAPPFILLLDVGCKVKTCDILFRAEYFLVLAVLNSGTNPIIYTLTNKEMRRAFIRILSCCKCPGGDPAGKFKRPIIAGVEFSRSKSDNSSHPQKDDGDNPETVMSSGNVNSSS

[14] = target: Sphingosine 1-phosphate receptor 4 (Homo sapiens) (UniProt O95977); assay: Agonist activity at human S1P4 receptor by beta-arrestin recruitment assay relative to S1P
[15] = Oral bioavailability in mouse at 1 mg/kg; format: ADME, organism-based; details: in vivo
[16] = system: Mus musculus; assay: Reduction in lymphocyte infiltration in C57Bl/6 mouse experimental autoimmune encephalomyelitis model of multiple sclerosis at 3 mg/kg dosed once daily beginning on day 18 and continued to day 37 by immunofluorescent staining method; format: functional, organism-based; set-up: dose 3 mg/kg
Procedure, shortened: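 Therapeutic EAE in female C57Bl/6 mice, dosing from day 18; spinal cord and brain collected day 37; cerebellum sections immunostained for CD45 and CD3 with DAPI counterstain; inflammatory foci and infiltrating lymphocytes assessed.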

[17] = AUC (0 to infinity) in rat at 1 mg/kg, iv or 1 mg/kg, po; format: ADME, organism-based; details: plasma; procedure, shortened: as §1
[18] = target: Voltage-gated inwardly rectifying potassium channel KCNH2 (Homo sapiens, UniProt Q12809); assay: Displacement of [3H]astemizole from human ERG
Voltage-gated inwardly rectifying potassium channel KCNH2, sequence (Q12809 whole entry): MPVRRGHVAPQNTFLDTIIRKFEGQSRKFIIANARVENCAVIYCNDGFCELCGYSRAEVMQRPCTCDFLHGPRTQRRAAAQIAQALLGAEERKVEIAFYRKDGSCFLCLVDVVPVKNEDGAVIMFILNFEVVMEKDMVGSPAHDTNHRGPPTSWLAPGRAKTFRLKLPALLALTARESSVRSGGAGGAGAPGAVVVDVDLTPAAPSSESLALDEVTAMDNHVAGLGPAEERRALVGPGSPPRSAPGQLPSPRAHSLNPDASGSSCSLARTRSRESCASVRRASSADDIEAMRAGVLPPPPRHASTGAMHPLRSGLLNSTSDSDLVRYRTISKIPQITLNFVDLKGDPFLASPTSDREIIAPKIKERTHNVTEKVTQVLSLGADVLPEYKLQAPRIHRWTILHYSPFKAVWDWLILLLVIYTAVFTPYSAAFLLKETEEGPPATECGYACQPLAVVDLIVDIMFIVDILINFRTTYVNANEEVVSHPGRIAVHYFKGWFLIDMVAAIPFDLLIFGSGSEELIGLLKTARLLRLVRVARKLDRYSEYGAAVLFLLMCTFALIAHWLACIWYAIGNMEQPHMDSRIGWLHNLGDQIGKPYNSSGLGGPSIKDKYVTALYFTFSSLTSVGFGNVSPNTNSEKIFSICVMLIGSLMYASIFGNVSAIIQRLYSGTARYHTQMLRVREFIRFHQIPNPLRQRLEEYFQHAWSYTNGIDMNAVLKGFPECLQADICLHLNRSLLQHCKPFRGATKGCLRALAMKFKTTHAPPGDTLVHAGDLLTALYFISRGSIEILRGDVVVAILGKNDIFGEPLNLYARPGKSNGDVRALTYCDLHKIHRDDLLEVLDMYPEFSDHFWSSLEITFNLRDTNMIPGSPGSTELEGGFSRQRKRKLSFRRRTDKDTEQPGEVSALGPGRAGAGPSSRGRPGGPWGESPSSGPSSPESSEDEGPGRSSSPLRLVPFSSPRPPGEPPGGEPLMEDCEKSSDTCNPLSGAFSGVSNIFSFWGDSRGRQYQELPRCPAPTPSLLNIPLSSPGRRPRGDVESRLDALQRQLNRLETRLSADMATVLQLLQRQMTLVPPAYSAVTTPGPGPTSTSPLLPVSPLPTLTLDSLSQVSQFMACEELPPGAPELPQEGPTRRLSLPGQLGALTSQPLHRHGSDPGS
Procedure, shortened: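 hERG interaction assessed by [³H]-astemizole binding displacement.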

[19] = Systemic clearance in dog at 1 mg/kg, iv; format: ADME, organism-based, Canis lupus familiaris; set-up: dose 1 mg/kg, route intravenous; details: in vivo
[20] = system: Rattus norvegicus; assay: Induction of body weight regain in Lewis rat collagen-induced arthritis model at 1 mg/kg, po qd measured on day 17 (reference value: 160.3 +/- 2.3 g); format: functional
[21] = target: Sphingosine-1-phosphate receptor 1 (Canis lupus familiaris) (UniProt W5VNF7); assay: Agonist activity at dog S1P1 receptor assessed as cAMP accumulation by HTRF assay relative to S1P; format: functional; procedure, shortened: as §3
Sphingosine-1-phosphate receptor 1 (Canis lupus familiaris), sequence (W5VNF7 as listed by the source): as the sequence (W5VNF7 whole entry) above

[22] = system: Rattus norvegicus; assay: Effect on liver function in Sprague-Dawley rat at 30 to 1000 mg/kg; format: ADME, organism-based; set-up: dose 30-1000 mg/kg; details: in vivo
[23] = system: Canis familiaris; assay: Systemic clearance in dog at 1 mg/kg, iv relative to liver blood flow; format: ADME, organism-based, Canis lupus familiaris; set-up: dose 1 mg/kg, route intravenous; details: in vivo
[24] = Protein binding in rat plasma; format: ADME, cell-free; details: read-out: PPB (converted)
[25] = Cmax in rat at 1 mg/kg equivalent, po; format: ADME, organism-based; set-up: dose 1 mg/kg, route oral; details: in vivo
Procedure, shortened: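 SD rat given L-arginine salt orally as a solution in sterile water, 1.0 mg/kg free-acid equivalent; Cmax measured.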

[26] = Ratio of plasma concentration in Sprague-Dawley rat at 14.5 ug/hr/kg dosed as constant infusion to IC50 for reduction in peripheral lymphocyte count in orally dosed rat; format: ADME, organism-based; details: in vivo, po
Procedure, shortened: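 Male Sprague–Dawley rats received a 48 h constant infusion at 14.5 μg/h/kg, and plasma drug concentration was taken at the 48 h time point. […] The ratio is the 48 h plasma concentration divided by that IC50.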

[27] = system: Salmonella typhimurium; assay: Genotoxicity in Salmonella typhimurium in absence of rat liver S9 fraction by Ames bacterial reverse mutation assay; format: toxicity, organism-based; details: salmonella enterica subsp. enterica serovar typhimurium
[28] = system: Rattus norvegicus; assay: Reduction in peripheral lymphocyte count in orally dosed rat measured after 24 hrs; format: ADME, organism-based
[29] = Half life in rat liver microsomes; format: ADME
Procedure, shortened: (§4)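 Stability on incubation with liver microsomes of each species; half-life reported.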

[30] = system: Rattus norvegicus; assay: Effect on neurobehaviour in Sprague-Dawley rat up to 350 mg/kg; format: ADME, organism-based; set-up: dose 350 mg/kg; details: in vivo
Procedure, shortened: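 CNS (neurobehavioral) and respiratory safety studies in SD rats, doses up to 350 mg/kg.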

[31] = Elimination half life in monkey at 3 mg/kg, po; format: ADME, organism-based, Macaca mulatta; set-up: dose 3 mg/kg, route oral; details: rhesus monkey, in vivo, read-out: beta t1/2 (converted); procedure, shortened: as §1
[32] = Elimination half life in rat at 1 mg/kg, po; format: ADME, organism-based; set-up: dose 1 mg/kg, route oral; details: in vivo, read-out: beta t1/2 (converted); procedure, shortened: as §1
[33] = Drug level in Sprague-Dawley rat plasma at 14.5 ug/hr/kg dosed as constant infusion measured after 48 hrs; format: ADME, organism-based; details: iv
Procedure, shortened: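 Male Sprague–Dawley rats given constant infusion at 14.5 μg/h/kg for 48 h; brain and plasma concentrations measured at 48 h.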

[34] = system: Canis familiaris; assay: Effect on ECG parameters in telemeterized dog up to 40 mg/kg; format: ADME, organism-based, Canis lupus familiaris; set-up: dose 40 mg/kg; details: in vivo; procedure, shortened: as §2
[35] = AUC (0 to infinity) in mouse at 1 mg/kg, iv or 1 mg/kg, po; format: ADME, organism-based; details: plasma; procedure, shortened: as §1
[36] = Systemic clearance in monkey at 1 mg/kg, iv; format: ADME, organism-based, Macaca mulatta; set-up: dose 1 mg/kg, route intravenous; details: rhesus monkey, in vivo
[37] = system: Canis familiaris; assay: Effect on body temperature in telemeterized dog up to 40 mg/kg; format: ADME, organism-based, Canis lupus familiaris; set-up: dose 40 mg/kg; details: in vivo; procedure, shortened: as §2
[38] = target: Cytochrome P450 3A4 (Homo sapiens, UniProt P08684); assay: Inhibition of CYP3A4 (unknown origin); format: ADME
Cytochrome P450 3A4, sequence (P08684 whole entry): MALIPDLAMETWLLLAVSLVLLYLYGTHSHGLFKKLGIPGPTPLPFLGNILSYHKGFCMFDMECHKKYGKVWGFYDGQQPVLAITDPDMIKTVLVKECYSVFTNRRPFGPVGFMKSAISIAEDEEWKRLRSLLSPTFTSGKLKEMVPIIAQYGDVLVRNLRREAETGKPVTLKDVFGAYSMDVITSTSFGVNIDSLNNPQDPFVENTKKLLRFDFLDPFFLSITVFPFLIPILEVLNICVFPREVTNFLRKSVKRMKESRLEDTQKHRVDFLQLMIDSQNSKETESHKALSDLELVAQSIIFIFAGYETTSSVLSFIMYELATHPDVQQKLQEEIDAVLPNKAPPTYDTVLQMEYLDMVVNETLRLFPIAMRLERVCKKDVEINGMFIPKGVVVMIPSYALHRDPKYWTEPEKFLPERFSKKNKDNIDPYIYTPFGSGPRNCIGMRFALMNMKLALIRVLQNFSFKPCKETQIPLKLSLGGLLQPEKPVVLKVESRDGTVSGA

[39] = Half life in monkey liver microsomes; format: ADME, Macaca mulatta; details: rhesus monkey; procedure, shortened: as §4
[40] = target: Adenosine receptor A3 (Homo sapiens, UniProt P0DMS8); assay: Binding affinity to human adenosine A3 receptor
Adenosine receptor A3, sequence (P0DMS8 whole entry): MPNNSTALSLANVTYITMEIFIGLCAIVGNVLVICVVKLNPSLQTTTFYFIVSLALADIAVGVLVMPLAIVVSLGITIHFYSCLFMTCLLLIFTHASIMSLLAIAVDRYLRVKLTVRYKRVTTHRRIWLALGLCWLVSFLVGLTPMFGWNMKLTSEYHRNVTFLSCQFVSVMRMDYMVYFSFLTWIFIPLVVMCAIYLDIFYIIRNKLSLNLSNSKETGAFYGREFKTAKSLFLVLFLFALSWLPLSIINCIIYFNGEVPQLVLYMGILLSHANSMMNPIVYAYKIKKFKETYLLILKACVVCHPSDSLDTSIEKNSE

[41] = target: Sphingosine 1-phosphate receptor 1 (Rattus norvegicus, UniProt P48303); assay: Agonist activity at rat S1P1 receptor assessed as cAMP accumulation by HTRF assay; format: functional; procedure, shortened: as §3
Sphingosine 1-phosphate receptor 1 (Rattus norvegicus, UniProt P48303), sequence (P48303 whole entry): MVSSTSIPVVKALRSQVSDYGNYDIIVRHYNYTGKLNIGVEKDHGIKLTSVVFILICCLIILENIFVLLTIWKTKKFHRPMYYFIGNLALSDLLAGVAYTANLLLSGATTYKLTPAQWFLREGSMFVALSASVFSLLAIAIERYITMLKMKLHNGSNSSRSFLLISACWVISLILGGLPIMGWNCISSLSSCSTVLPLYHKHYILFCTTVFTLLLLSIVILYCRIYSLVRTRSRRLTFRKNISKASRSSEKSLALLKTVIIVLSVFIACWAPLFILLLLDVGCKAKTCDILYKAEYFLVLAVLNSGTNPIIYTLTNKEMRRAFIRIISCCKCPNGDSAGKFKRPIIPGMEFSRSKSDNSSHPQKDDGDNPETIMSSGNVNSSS

[42] = target: Cytochrome P450 2D6 (Homo sapiens, UniProt P10635); assay: Inhibition of CYP2D6 (unknown origin); format: ADME
Cytochrome P450 2D6, sequence (P10635 whole entry): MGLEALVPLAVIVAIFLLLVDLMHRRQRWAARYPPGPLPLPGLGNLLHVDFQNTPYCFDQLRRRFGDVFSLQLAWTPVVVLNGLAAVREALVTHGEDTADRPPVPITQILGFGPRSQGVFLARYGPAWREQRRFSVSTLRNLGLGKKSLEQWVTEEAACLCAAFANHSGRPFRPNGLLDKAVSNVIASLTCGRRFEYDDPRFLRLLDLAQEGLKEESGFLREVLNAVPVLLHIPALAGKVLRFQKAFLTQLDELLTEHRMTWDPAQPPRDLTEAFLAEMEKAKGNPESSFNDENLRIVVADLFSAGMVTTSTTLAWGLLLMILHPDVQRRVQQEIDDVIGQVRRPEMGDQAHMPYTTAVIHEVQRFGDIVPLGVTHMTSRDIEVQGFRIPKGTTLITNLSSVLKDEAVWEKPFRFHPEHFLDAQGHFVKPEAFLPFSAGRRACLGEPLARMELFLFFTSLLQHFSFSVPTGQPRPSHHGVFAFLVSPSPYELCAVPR

Sphingosine 1-phosphate receptor 5 (Homo sapiens), sequence (Q9H228 whole entry): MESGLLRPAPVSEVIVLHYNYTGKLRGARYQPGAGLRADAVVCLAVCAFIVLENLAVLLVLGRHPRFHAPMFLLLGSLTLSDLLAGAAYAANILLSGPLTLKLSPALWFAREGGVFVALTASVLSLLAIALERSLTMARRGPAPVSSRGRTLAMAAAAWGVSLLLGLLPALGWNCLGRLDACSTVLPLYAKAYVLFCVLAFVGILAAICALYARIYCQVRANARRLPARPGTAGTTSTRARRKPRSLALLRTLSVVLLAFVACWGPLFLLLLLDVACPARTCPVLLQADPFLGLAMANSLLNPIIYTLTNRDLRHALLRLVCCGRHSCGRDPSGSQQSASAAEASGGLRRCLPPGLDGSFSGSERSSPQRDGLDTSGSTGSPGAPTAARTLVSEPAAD

Q: For `O=C(O)C[C@H]1CCc2c1[nH]c1ccc(OCc3ccc(C4CCCC4)c(C(F)(F)F)c3)cc21` [ETRASIMOD], which Emax [1] is on record?
A: 73%

Q: And the AUC(0-inf) [2]?
A: 164000 ng·h/mL

Q: What about the Cmax [3] of the same compound?
A: 2870 ng/mL

Q: What about the EC50 [4] of the same compound?
A: > 10000 nM

Q: And the Activity [5]?
A: Non-toxic

Q: And the Emax [6]?
A: 102%

Q: And the bioavailability [7]?
A: 54%

Q: What about the Vd [8] of the same compound?
A: 1.61 L/kg

Q: And the Emax [9]?
A: 110%

Q: And the EC50 [10]?
A: > 10000 nM

Q: What about the EC50 [11] of the same compound?
A: 0.04 nM

Q: What about the Emax [12] of the same compound?
A: 95%

Q: And the EC50 [13]?
A: 0.34 nM

Q: What about the Emax [14] of the same compound?
A: 63%

Q: What about the bioavailability [15] of the same compound?
A: 100%

Q: What about the Activity [16] of the same compound?
A: Active

Q: What about the AUC(0-inf) [17] of the same compound?
A: 3790 ng·h/mL

Q: What about the IC50 [18] of the same compound?
A: > 30000 nM

Q: And the clearance [19]?
A: 0.23 mL/min/kg

Q: What about the Activity [20] of the same compound?
A: 178.6 g

Q: What about the Emax [21] of the same compound?
A: 87%

Q: And the Activity [22]?
A: Non-toxic

Q: What about the CL [23] of the same compound?
A: 0.746%

Q: And the fraction unbound [24]?
A: 0.02

Q: And the Cmax [25]?
A: 361 ng/mL

Q: What about the Ratio [26] of the same compound?
A: 2

Q: What about the Activity [27] of the same compound?
A: Non-toxic

Q: And the IC50 [28]?
A: 51 nM

Q: What about the half-life [29] of the same compound?
A: > 1 h

Q: What about the Activity [30] of the same compound?
A: Non-toxic

Q: And the half-life [31]?
A: 6.37 h

Q: And the half-life [32]?
A: 9.64 h

Q: And the concentration at 48 h [33]?
A: 110 nM

Q: What about the Activity [34] of the same compound?
A: Non-toxic

Q: And the AUC(0-inf) [35]?
A: 10300 ng·h/mL

Q: What about the clearance [36] of the same compound?
A: 0.947 mL/min/kg

Q: And the Activity [37]?
A: Non-toxic

Q: And the IC50 [38]?
A: > 50000 nM

Q: What about the half-life [39] of the same compound?
A: > 1 h

Q: What about the IC50 [40] of the same compound?
A: 3300 nM

Q: What about the EC50 [41] of the same compound?
A: 0.32 nM

Q: And the IC50 [42]?
A: > 50000 nM
